Legend:
Rattus norvegicus [1] = test: Antiallergic activity in iv dosed sensitized Sprague-Dawley rat assessed as inhibition of passive cutaneous anaphylaxis; assay type: functional; details: read-out: ID50 (the source's name)
In short: (§1)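 Female Sprague-Dawley rats (80–100 g, groups of five) got 0.1 ml intradermal flank injections of rat anti-N. braziliensis reaginic serum, diluted 1 in 8 to 1 in 32. After 24 h they were challenged iv with worm antigen (25 mg/kg protein) plus Evans blue (25 mg/kg). Compound in saline was given iv with the challenge. Rats were killed at 30 min and dye spots graded 0–4. % inhibition = 100 − 100 × treated/control mean score. ID50 was interpolated from a log-dose plot.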

Rattus norvegicus [2] = test: Antiallergic activity in sensitized Sprague-Dawley rat assessed as inhibition of passive cutaneous anaphylaxis at 1 mg/kg, iv; assay type: functional; in short: as §1

Structure (SMILES) | ED50 (Rattus norvegicus [1]) | inhibition in vivo at 1 mg/kg (Rattus norvegicus [2])
C=CCc1c(OC)c2c(=O)cc(C(=O)[O-])oc2c2c(=O)cc(C(=O)[O-])oc12.[Na+].[Na+] | 0.22 mg/kg | –
CCCCc1c2oc(C(=O)[O-])cc(=O)c2cc2c(=O)cc(C(=O)[O-])oc12.[Na+].[Na+] | 0.05 mg/kg | –
CCCc1c2oc(C(=O)[O-])cc(=O)c2cc2c(=O)cc(C(=O)[O-])oc12.[Na+].[Na+] | 0.05 mg/kg | –
COc1c2c(=O)cc(C(=O)[O-])oc2cc2oc(C(=O)[O-])cc(=O)c12.[Na+].[Na+] | 0.32 mg/kg | –
O=C([O-])c1cc(=O)c2c(o1)c(Cl)cc1c(=O)cc(C(=O)[O-])oc12.[Na+].[Na+] | > 10 mg/kg | –
O=C([O-])c1cc(=O)c2c(cc(O)c3c(=O)cc(C(=O)[O-])oc32)o1.[Na+].[Na+] | 5 mg/kg | –
CCc1cc2c(=O)cc(C(=O)[O-])oc2c2c(=O)cc(C(=O)[O-])oc12.[Na+].[Na+] | 10 mg/kg | –
Cc1cc(=O)oc2c1c1oc(C(=O)[O-])cc(=O)c1c1oc(C(=O)[O-])cc(=O)c21.[Na+].[Na+] | 4.24 mg/kg | –
C=CCOc1cc2oc(C(=O)[O-])cc(=O)c2c2oc(C(=O)[O-])cc(=O)c12.[Na+].[Na+] | 0.62 mg/kg | –
O=C([O-])c1cc(=O)c2cc3c(=O)cc(C(=O)[O-])oc3cc2o1.[Na+].[Na+] | 0.18 mg/kg | –
Cc1c2oc(C(=O)[O-])cc(=O)c2cc2c(=O)cc(C(=O)[O-])oc12.[Na+].[Na+] | 0.25 mg/kg | –
CCCc1c2oc(C(=O)[O-])cc(=O)c2c(OC)c2c(=O)cc(C(=O)[O-])oc12.[Na+].[Na+] | 0.1 mg/kg | 100%
COc1cc2oc(C(=O)[O-])cc(=O)c2c2oc(C(=O)[O-])cc(=O)c12.[Na+].[Na+] | 0.73 mg/kg | –
CCOCc1c2oc(C(=O)[O-])cc(=O)c2cc2c(=O)cc(C(=O)[O-])oc12.[Na+].[Na+] | 0.33 mg/kg | –
CCc1c2oc(C(=O)[O-])cc(=O)c2c(C)c2c(=O)cc(C(=O)[O-])oc12.[Na+].[Na+] | 0.03 mg/kg | –
O=C([O-])c1cc(=O)c2c(OCC(O)COc3cccc4oc(C(=O)[O-])cc(=O)c34)cccc2o1.[Na+].[Na+] [CROMOLYN SODIUM] | 1.2 mg/kg | –
O=C([O-])c1cc(=O)c2cc3c(=O)cc(C(=O)[O-])oc3c([N+](=O)[O-])c2o1.[Na+].[Na+] | 1.6 mg/kg | –
O=C([O-])c1cc(=O)c2cc3oc(C(=O)[O-])cc(=O)c3cc2o1.[Na+].[Na+] | 0.68 mg/kg | –
O=C([O-])c1cc(=O)c2c(o1)c1c(c3c(=O)cc(C(=O)[O-])oc32)OCC1.[Na+].[Na+] | 0.35 mg/kg | –
CCOc1cc2oc(C(=O)[O-])cc(=O)c2c2oc(C(=O)[O-])cc(=O)c12.[Na+].[Na+] | 0.38 mg/kg | –
O=C([O-])c1cc(=O)c2c(ccc3c(=O)cc(C(=O)[O-])oc32)o1.[Na+].[Na+] | 7.6 mg/kg | –
CCCc1c(OC)c2c(=O)cc(C(=O)[O-])oc2c2c(=O)cc(C(=O)[O-])oc12.[Na+].[Na+] | 0.18 mg/kg | –
CCc1c2oc(C(=O)[O-])cc(=O)c2cc2c(=O)cc(C(=O)[O-])oc12.[Na+].[Na+] | 0.1 mg/kg | –
